Test results as given in publication PMC10900806 (Asian Journal of Pharmaceutical Sciences, 2024).
“Also recorded” adds a separate entry of the source.

What was measured:
Format in all cases: cell-based
[1] = system: B16-F10 cells; settings: 5 µM, 1 h
[2] = system: caspase-3; assay: Caspase-3 activity assay; settings: B16-F10 cells, 24 h treatment, Caspase-3 assay kit
How it was run: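 B16-F10 cells were seeded at 5 × 10^5 per well and cultured overnight. They were then exposed to test peptides for 24 h, and caspase-3 activity was measured with a commercial caspase-3 activity kit.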

[3] = system: B16-F10 cells; assay: Cell cycle assay; settings: CPT 5 µM, AAM analogs 5 µM, conjugates 5 µM, 1 h at pH 5.5, then 24 h, n = 3
[4] = system: B16-F10 cells; assay: Endosomal escape, co-localization with LysoTracker Red; settings: 5 µM, pH 5.5, 15 min then further 15, 30 and 60 min, ImageJ
How it was run: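 Cells were exposed to a FAM-labelled test peptide (5 µM) at pH 5.5 for 15 min, taken as 0 min, then incubated a further 15, 30 or 60 min. Medium was removed and lysosomes were stained with LysoTracker Red (100 nM, 30 min). After confocal imaging, co-localisation was quantified as Pearson's correlation coefficient (R).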

[5] = system: B16-F10 cells; assay: Short-term cytotoxicity, MTT, 1 h; settings: 1 h incubation, serum-free medium, different pH values, n = 3
How it was run: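 B16-F10 cells were seeded at 1 × 10^4 per well and cultured overnight. They were incubated 1 h with test compounds at different pH values, and viability was assessed by MTT. Membrane-lytic reference peptides served as positive controls. Data are from three independent experiments, given as mean ± SD.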

[6] = system: B16-F10 cells; assay: LDH release assay; settings: 1 h, pH 7.4 or 5.5, CytoTox-ONE kit, n = 3
[7] = system: B16-F10 cells; assay: PI uptake assay; settings: 10 µM
How it was run: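 B16-F10 cells (6 × 10^4) were seeded in glass-bottomed dishes and cultured overnight. End point: 1 h exposure to 10 µM test agent at pH 5.5 or 7.4, then fresh DMEM with PI (1 µg/ml) for 10 min before confocal imaging. Kinetics: 10 µM agent was added to DMEM containing PI (1 µg/ml) at pH 5.5, with images taken every 1 min for 30 min.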

[8] = system: erythrocyte suspension; assay: Hemolysis assay; settings: 10% (v/v) mouse erythrocytes in PBS, 1 h, 37 °C, absorbance at 450 nm
How it was run: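 Heparinised whole mouse blood was centrifuged at 1,000 × g for 15 min. The pellet was washed three times with PBS and resuspended to 10% (v/v) in PBS. Suspension was mixed with test compounds for 1 h at 37 °C, then centrifuged, and supernatant absorbance was read at 450 nm. PBS defined 0% and 0.1% Triton X-100 defined 100% hemolysis.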

For CC[C@@]1(O)C(=O)OCc2c1cc1n(c2=O)Cc2cc3ccccc3nc2-1 [CPT, camptothecin], the “cellular uptake of CPT and peptide-CPT conjugates (blue fluorescence, confocal)” value ([1]; pH 7.4 or 5.5, near UV excitation) was “distinction of fluorescence intensity between pH 7.4 and pH 5.5 was not obvious”, the caspase-3 activation [2] was “significantly activated caspase-3” and the cell cycle distribution [3] was “significantly increased the cell proportion in the G2/M phase and decreased the cell proportion in the G0/G1 and S phases”.

“GIGAVLHVLTTGLPALISWIHHHHQC(FAM)-NH2 [FAM-AAM-1]” was tested, and the “cellular uptake of FAM-labeled peptides, confocal microscopy” value ([1]; serum-free medium, pH 7.4 or 5.5) was “higher cellular uptake in B16-F10 cells at pH 5.5 than that at pH 7.4” and the “Pearson's correlation coefficients (r) between FAM-AAM-1 and LysoTracker Red” value [4] was “r-values became gradually low over time”.

For melittin, the “short-term cytotoxicity against B16-F10 cells” value [5] was “high cytotoxicity to B16-F10 cells, even at 1.25 µM; also recorded: no obvious pH dependence”, the “LDH release (membrane-lytic activity)” value [6] was “strong release of LDH at both pH 7.4 and 5.5” and the “PI uptake (PI-positive cells, membrane-disruptive activity)” value ([7]; 1 h, pH 7.4 and 5.5, PI 1 µg/ml, confocal) was “showed no obvious difference”. For the same compound, the “membrane-lytic behavior in time-lapse images” value ([7]; pH 5.5, PI 1 µg/ml, images every 1 min for 30 min) was “developed necrosis, including rounding, blebbing, swelling, and bursting” and the hemolytic activity [8] was “extreme hemolytic activity”.
